Results reported in ChEMBL document CHEMBL4321820, “Identification and Optimization of Mechanism-Based Fluoroallylamine Inhibitors of Lysyl Oxidase-like 2/3” (J Med Chem, 2019).
Active and inactive are the calls of the source. The rule behind the calls is not given here.

Legend:
Mus musculus [1] = experiment: Antifibrotic activity in bleomycin-induced C57BL/6 mouse model of lung fibrosis assessed as reduction in Ashcroft score at 15 mg/kg, ip administered on day 7 to 27 measured on day 28 by H and E staining based microscopy; assay type: functional, organism-based
Method in brief: (§1)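 Female C57BL/6 mice, 6-8 weeks old, under isoflurane received intranasal bleomycin sulphate 0.05 U/mouse in PBS; controls got PBS. Once-daily i.p. treatment days 7-27, n=12/group; imatinib 50 mg/kg i.p. as comparator. Sacrifice at day 28; lung fibrosis scored by Ashcroft score.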

Mus musculus [2] = experiment: Antifibrotic activity in ip dosed bleomycin-induced C57BL/6 mouse model of lung fibrosis assessed as reduction in Ashcroft score administered on day 7 to 27 measured on day 28 by H and E staining based microscopy; assay type: functional, organism-based; method in brief: as §1
Mus musculus [3] = experiment: Antifibrotic activity in CCl4-induced BALB/c mouse model of liver fibrosis assessed as reduction in liver fibrosis area at 15 mg/kg, po administered once daily for 6 weeks by alpha-SMA staining based microscopy; assay type: functional, organism-based
Method in brief: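 Female BALB/c mice given CCl4 i.p. (1 mL/kg of 25% CCl4 in olive oil) twice weekly for 6 weeks; sacrificed 48 h after last dose. Test articles oral, once daily: prophylactic weeks 1-6 or therapeutic weeks 4-6; imatinib control 50 mg/kg daily weeks 1-6. One formalin-fixed liver lobe stained for Picro Sirius Red and α-SMA; fibrotic area as % of total liver area; mean ± SEM, one-way ANOVA with Dunnett's test.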

[4] = Prodrug conversion in BALB/c mouse plasma assessed as 1-[4-amino-2-fluoro-but-2-enyl]-3-[3-(dimethylsulfamoyl)phenyl]-2-methyl-indole-5-carboxylic acid hydrochloride formation at 20 mg/kg, po administered via gavage by HPLC-MS/MS analysis; assay type: ADME, organism-based; conditions: in vivo
Method in brief: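 Male BALB/c mice dosed by oral gavage at 20 mg/kg (n=3); plasma prodrug and released free acid quantified by LC-MS/MS; each point the mean of 3 animals.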

Mus musculus [5] = experiment: Effect on plasma AST level in CCl4-induced BALB/c mouse model of liver fibrosis at 5 to 15 mg/kg, po administered once daily at week 4 to 6; assay type: ADME, organism-based; conditions: in vivo
Method in brief: (§2)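 CCl4 liver fibrosis in female BALB/c mice: CCl4 i.p. (1 mL/kg 25% in olive oil) twice weekly for 6 weeks, sacrifice 48 h after final injection. Oral once-daily dosing weeks 1-6 or weeks 4-6; imatinib 50 mg/kg daily weeks 1-6. ALT and AST measured in plasma.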

Mus musculus [6] = experiment: Effect on plasma ALT level in CCl4-induced BALB/c mouse model of liver fibrosis at 15 mg/kg, po administered once daily for 6 weeks; assay type: ADME, organism-based; conditions: in vivo, 1008 h; method in brief: as §2
Protein-lysine 6-oxidase = biological target: T1, Protein-lysine 6-oxidase (Homo sapiens, UniProt P28300); experiment: Inhibition of LOX in human IMR90 cells using putrescine as substrate preincubated with enzyme for 30 mins followed by substrate addition and measured every 2.5 mins for 30 mins by Amplex-Red oxidation assay; assay type: cell-based
T1 sequence (P28300 whole entry): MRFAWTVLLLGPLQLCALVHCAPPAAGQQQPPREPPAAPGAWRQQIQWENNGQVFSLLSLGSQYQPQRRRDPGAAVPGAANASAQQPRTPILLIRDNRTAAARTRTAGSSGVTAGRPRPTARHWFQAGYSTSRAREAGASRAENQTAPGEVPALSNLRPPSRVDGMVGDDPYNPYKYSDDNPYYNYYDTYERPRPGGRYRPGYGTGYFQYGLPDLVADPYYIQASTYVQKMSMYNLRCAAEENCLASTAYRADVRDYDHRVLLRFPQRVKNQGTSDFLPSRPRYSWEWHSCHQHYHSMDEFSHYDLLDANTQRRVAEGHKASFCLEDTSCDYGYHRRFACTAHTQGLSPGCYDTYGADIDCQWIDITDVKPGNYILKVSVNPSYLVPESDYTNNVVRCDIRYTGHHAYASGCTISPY
Method in brief: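 IMR90 fibroblasts grown in MEM/10% FBS to 80% confluence, then 48-72 h in phenol-red-free 0.1% FBS medium. Conditioned medium concentrated 40-fold (10 kDa). LOX and LOXL2 separated on a 50 kDa filter in 6 M urea/borate, then diluted back to 1.2 M urea. Preincubated 30 min at 37 °C with compound; Amplex Red/HRP/putrescine readout every 2.5 min over 30 min.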

Lysyl oxidase homolog 2 [7] = biological target: T2, Lysyl oxidase homolog 2 (Homo sapiens, UniProt Q9Y4K0); experiment: Inhibition of recombinant human C-terminal His-tagged […] (1-774 residues) expressed in mouse myeloma cells assessed as inhibition of collagen oxidation measured every 1 min for 3 hrs by Amplex-Red oxidation assay; assay type: cell-based
T2 sequence (Q9Y4K0 whole entry): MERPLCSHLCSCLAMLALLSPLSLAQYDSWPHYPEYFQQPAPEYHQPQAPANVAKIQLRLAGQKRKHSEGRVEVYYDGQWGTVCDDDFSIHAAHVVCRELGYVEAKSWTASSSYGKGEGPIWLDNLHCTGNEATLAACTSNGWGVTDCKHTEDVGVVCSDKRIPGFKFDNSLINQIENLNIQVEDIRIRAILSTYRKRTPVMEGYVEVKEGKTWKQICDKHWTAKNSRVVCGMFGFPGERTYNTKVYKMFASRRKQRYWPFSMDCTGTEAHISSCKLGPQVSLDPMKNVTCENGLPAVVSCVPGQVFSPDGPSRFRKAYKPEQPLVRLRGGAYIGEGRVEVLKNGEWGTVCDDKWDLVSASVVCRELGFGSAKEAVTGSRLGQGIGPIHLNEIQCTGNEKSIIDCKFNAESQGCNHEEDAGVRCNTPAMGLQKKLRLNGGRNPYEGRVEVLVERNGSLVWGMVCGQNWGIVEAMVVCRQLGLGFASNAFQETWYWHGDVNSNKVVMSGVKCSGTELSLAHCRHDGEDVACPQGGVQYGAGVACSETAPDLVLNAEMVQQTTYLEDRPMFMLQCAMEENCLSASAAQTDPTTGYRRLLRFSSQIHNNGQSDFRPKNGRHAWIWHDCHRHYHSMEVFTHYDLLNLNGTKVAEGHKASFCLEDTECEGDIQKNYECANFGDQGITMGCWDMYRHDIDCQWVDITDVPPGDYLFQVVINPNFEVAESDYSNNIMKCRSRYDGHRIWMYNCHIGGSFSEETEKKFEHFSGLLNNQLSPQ
Method in brief: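 Rat tail type I collagen (1.5 mg/mL in 50 mM borate pH 8.2) combined with rhLOXL2 with or without inhibitor (BAPN 100 µM control). Amplex Red (120 µM)/HRP (1.5 U/mL) mix added. Fluorescence read every 1 min for 3 h at 37 °C; slope from the linear 20-40 min phase used for IC50.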

Lysyl oxidase homolog 2 [8] = biological target: T2, Lysyl oxidase homolog 2; experiment: Substrate activity at recombinant human C-terminal His-tagged […] (1-774 residues) expressed in mouse myeloma cells assessed as oxidative turnover at 30 uM measured after 30 mins by horseradish peroxidase-coupled amplex red reagent-based fluorescence assay relative to DMSO; assay type: ADME, cell-based; conditions: 0.5 h
Method in brief: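 LOXL2 incubated with compound, no substrate present. Hydrogen peroxide generation read by Amplex Red/HRP fluorescence (ex 565, em 590 nm). Oxidative turnover at 30 min expressed relative to DMSO.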

[9] = Oral bioavailability in rat; assay type: ADME, organism-based; conditions: in vivo
[10] = Stability in human plasma assessed as half life; assay type: ADME, cell-free
[11] = Oral bioavailability in mouse; assay type: ADME, organism-based; conditions: in vivo
[12] = Stability in dog microsomes assessed as half life; assay type: ADME, Canis lupus familiaris, Microsome

| Drug metabolism [4] | IC50 (Protein-lysine 6-oxidase) | IC50 (Lysyl oxidase homolog 2 [7]) | fold change (FC) (Lysyl oxidase homolog 2 [8]) | bioavailability [9] | half-life [10] | bioavailability [11] | half-life [12] | SMILES | inhibition (Mus musculus [1]) | inhibition (Mus musculus [2]) | inhibition (Mus musculus [3]) | Activity (Mus musculus [5]) | Activity (Mus musculus [6]) |
| --- | --- | --- | --- | --- | --- | --- | --- | --- | --- | --- | --- | --- | --- |
| Metabolite_Detected |  |  |  |  |  |  |  | CCOC(=O)c1ccc2c(c1)c(-c1cccc(S(=O)(=O)N(C)C)c1)c(C)n2C/C(F)=C/CN.Cl | Active | Dose-dependent effect | Active | Non-Toxic | Non-Toxic |
|  | 1260 nM | 13 nM | 1 | < 1% | > 2 h | < 1% | > 1.5 h | Cc1c(-c2cccc(S(=O)(=O)N(C)C)c2)c2cc(C(=O)O)ccc2n1C/C(F)=C/CN.Cl |  |  |  |  |  |
